According to paper PMC4409664 (Cell, 2015):

How the values were obtained:
Type in all cases: binding
human TTR = assay: RBP-TTR coimmunoprecipitation from HeLa conditioned media; conditions: HeLa cotransfected, HA immunoprecipitates
Summary of the method: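 HeLa cells cotransfected with myc-tagged TTR plus wild-type or mutant N-terminal HA-tagged human RBP plasmids. Secreted RBP complexes pulled from conditioned media with anti-HA agarose beads and washed in PBS. Western blot of immunoprecipitates probed first for TTR, then for HA.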

[1] = In vitro retinol titration by fluorescence enhancement; conditions: read-out: Kd for retinol; apo-RBP^HA, PBS, fluorescence ex 330 nm, em 460 nm
Summary of the method: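 Apo RBP-HA was immunopurified from serum-free HeLa conditioned medium, eluted with HA peptide, dialyzed into PBS and checked for homogeneity by gel. Equal amounts of protein (380 nM) were loaded with fresh all-trans retinol (0 to 5 µM) for 1 hr in PBS. Retinol fluorescence enhancement (ex 330, em 460 nm) was read on a microplate reader. Parallel runs used PBS with 0.1% phosphatidylcholine vesicles.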

STRA6 = molecular target: T1, STRA6 (Homo sapiens, UniProt Q9BX79); assay: STRA6-RBP equilibrium and kinetic analysis by ELISA on STRA6+ HEK293T cells; conditions: read-out: Kd for STRA6, apo RBP^HA, 90 min at 37°C
T1 sequence (Q9BX79 1-667): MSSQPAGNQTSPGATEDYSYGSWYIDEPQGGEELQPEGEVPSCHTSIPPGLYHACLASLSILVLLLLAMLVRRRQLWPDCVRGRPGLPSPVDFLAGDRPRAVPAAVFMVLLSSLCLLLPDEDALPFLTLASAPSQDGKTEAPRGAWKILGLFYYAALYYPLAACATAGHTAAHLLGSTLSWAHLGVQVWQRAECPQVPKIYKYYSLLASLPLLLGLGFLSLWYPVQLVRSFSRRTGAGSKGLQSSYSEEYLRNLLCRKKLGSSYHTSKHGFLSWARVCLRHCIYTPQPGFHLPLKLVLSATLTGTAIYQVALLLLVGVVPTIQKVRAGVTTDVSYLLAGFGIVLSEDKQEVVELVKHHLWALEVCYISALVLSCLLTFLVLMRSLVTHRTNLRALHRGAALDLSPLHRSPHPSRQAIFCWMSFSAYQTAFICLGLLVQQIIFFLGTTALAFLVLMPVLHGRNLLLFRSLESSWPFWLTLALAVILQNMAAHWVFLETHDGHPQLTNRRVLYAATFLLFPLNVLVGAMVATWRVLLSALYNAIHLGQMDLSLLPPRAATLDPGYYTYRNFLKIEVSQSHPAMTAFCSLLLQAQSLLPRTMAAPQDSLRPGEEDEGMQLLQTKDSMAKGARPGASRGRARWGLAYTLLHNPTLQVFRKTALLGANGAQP
Summary of the method: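 Cells transfected with STRA6myc or vector were grown on poly-D-lysine. They were incubated 90 min at 37°C with medium containing 0–80 µg/mL apo RBP-HA and 0.5% BSA, washed in ice-cold HBSS, and bound RBP was eluted with 25 mM glycine HBSS pH 3. RBP was quantified by ELISA, with control-cell binding subtracted. Kd came from isotherms and reciprocal plots. TTR affinity was measured by SPR, running a TTR series over captured apo His-RBP.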

Substance: serum retinol binding protein [WT]
- interaction with human TTR in coimmunoprecipitation (human TTR): interacted strongly
- Kd [1]: ~80 nM
- Kd (STRA6): 59 nM
